Results taken from paper PMC12399198 (Acta Pharmaceutica Sinica. B, 2025).
Peptide text beside a SMILES is read from it. * marks the point of attachment. Cbz = O=C(OCc1ccccc1)*

What was measured:
[1] = system: OVA-induced AR mouse model; experiment: OVA-induced AR mouse model; type: in vivo; conditions: OVA-induced AR mice
How it was run: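 Male C57BL/6 mice, 6 weeks old, sensitised i.p. with OVA/alum (1:1) weekly for 3 weeks. Then challenged i.n. with OVA 2 mg/20 µL daily for 7 days. Test compound given i.n. at 0, 5, 10 or 20 mg/kg in 5% DMSO/45% PEG400/50% PBS, once daily, 6 h before each challenge; dexamethasone 1 mg/kg as reference. Sneezes and nasal rubs counted blinded for 10 min, starting 10 min after challenge; n = 8.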

[2] = molecular target: Keap1 (Homo sapiens, UniProt Q14145); experiment: Keap1 degradation in MDA-MB-231 cells; type: cell-based; conditions: 24 h, dose-dependent
Keap1, sequence (Q14145 whole entry): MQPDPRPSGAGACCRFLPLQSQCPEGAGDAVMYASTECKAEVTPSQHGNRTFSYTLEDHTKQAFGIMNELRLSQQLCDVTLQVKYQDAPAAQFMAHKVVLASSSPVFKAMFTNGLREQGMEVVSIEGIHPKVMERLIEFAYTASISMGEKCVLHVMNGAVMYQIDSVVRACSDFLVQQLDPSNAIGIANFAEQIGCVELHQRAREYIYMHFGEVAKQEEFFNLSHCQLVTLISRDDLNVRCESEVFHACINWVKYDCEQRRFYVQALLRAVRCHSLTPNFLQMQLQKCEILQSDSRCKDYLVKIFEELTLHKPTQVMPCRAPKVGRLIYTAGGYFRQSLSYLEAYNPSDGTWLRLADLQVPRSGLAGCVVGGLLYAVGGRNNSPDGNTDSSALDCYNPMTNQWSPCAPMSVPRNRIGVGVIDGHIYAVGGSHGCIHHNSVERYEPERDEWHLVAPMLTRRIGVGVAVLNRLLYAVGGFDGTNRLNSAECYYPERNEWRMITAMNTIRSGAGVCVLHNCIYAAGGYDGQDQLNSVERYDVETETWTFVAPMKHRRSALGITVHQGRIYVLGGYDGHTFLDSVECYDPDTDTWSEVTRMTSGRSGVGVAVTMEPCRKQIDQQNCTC

effect on Keap1 levels [2]	Compound	allergic nasal symptoms (number of nasal rubbing and sneezing every 10 min) ([1]; i.n. daily for 7 days, 8 at 5, 10, 20 mg/kg, DEX 1 mg/kg)	CD45+ cells in nasal mucosa (IHC staining) ([1]; DEX or high dose of 8)	eosinophil infiltration within the nasal mucosa (Giemsa staining) ([1]; DEX or high dose of 8)
–	C[C@@H]1C[C@H]2[C@@H]3CCC4=CC(=O)C=C[C@]4(C)[C@@]3(F)[C@@H](O)C[C@]2(C)[C@@]1(O)C(=O)CO [DEX, Dexamethasone]	decreased	reduced	significantly reduced
decreasing Keap1 levels	CC(C)C[C@@H](C=O)NC(=O)[C@H](CC(C)C)NC(=O)[C@H](CC(C)C)NC(=O)OCc1ccccc1 [MG132] (Cbz-Leu-Leu-Leu-aldehyde)	–	–	–
